# In ChEMBL document CHEMBL1148884, “Radioiodinated aza-diphenylacetylenes as potential SPECT imaging agents for beta-amyloid plaque detection” (Bioorg Med Chem Lett, 2007):
# Test system: not listed separately
# Experiment: Lipophilicity, log P of the compound
# Type: physicochemical
# Details: octanol/water
row,Compound,logP
1,CN(C)c1ccc(C#Cc2cnc(OCCO)c([125I])c2)cc1,2.8
2,CN(C)c1ccc(C#Cc2cnc(OCCOCCOCCF)c([125I])c2)cc1,2.6

# Molecular target: Amyloid-beta precursor protein (Homo sapiens, UniProt P05067)
# Experiment: Displacement of [125I]IMPY from beta amyloid plaque in human brain homogenates
# Type: tissue-based
# Details: not given
# In short: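 Competition binding with [125I]IMPY as radioligand on homogenates from postmortem Alzheimer's disease brain tissue. Non-radioactive ligands compete for plaque binding, and Ki is derived from the competition. Each value was determined three times with duplicate samples in each measurement, reported as mean ± SEM.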
# Sequence of Amyloid-beta precursor protein (P05067 whole entry): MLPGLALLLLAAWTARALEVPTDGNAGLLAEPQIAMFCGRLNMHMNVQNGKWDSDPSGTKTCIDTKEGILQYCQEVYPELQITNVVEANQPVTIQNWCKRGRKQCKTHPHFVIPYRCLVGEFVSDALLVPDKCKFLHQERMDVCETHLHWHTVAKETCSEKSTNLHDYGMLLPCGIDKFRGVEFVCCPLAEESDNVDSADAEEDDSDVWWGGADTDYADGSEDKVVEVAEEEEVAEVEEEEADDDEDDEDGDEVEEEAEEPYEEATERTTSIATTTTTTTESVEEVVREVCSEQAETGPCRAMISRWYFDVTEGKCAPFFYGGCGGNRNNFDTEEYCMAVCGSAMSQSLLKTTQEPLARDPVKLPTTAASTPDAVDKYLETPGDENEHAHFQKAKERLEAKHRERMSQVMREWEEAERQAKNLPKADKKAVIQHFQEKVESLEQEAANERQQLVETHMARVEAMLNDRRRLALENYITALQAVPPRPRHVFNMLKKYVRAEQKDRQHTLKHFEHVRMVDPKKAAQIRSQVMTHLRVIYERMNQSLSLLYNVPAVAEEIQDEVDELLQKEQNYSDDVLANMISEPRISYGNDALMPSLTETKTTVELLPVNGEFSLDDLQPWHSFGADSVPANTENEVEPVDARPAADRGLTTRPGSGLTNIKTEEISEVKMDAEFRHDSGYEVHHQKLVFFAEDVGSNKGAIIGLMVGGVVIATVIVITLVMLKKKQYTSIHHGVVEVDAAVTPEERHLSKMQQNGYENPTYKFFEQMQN
row,Compound,Ki
1,CN(C)c1ccc(C#Cc2cnc(OCCOCCOCCF)c(I)c2)cc1,16.8 nM
2,CN(C)c1ccc(C#Cc2cnc(OCCO)c(Br)c2)cc1,6.7 nM
3,CN(C)c1ccc(C#Cc2cnc(OCCOCCOCCF)c(Br)c2)cc1,11.2 nM
4,OCCOc1ncc(C#Cc2ccc(O)cc2)cc1I,6.2 nM
5,CN(C)c1ccc(C#Cc2cnc(OCCO)c(I)c2)cc1,9.2 nM
6,CNc1ccc(C#Cc2cnc(OCCO)c(Br)c2)cc1,1.6 nM
7,CNc1ccc(C#Cc2cnc(OCCO)c(I)c2)cc1,12.5 nM
8,CNc1ccc(C#Cc2cnc(OCCOCCOCCF)c(Br)c2)cc1,13.1 nM
